Paper PMC10500652 (ACS Omega, 2023)

How the values were obtained:
HeLa = assay: MTT cytotoxicity assay, HeLa; format: cell-based, human; details: for IC50: read-out: IC50 HeLa, MTT, 48 h incubation; for selectivity factor HeLa: ratio of IC50 HEK-293 / HeLa
Method in brief: (§1)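 Cells kept in DMEM with 10% FBS, 1% nonessential amino acids and 1% antibiotic-antimycotic at 37 °C, 95% humidity, CO2, and trypsinised at 80% confluence. Seeded 1 × 10^4 cells/well, grown 24 h, then exposed to test compound. MTT read-out at 570 nm, in triplicate. % growth inhibition = 100 − (AD × 100/AB), against vehicle wells.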

MCF-7 = assay: MTT cytotoxicity assay, MCF-7; format: cell-based, human; details: for IC50: read-out: IC50 MCF 7, MTT, 48 h incubation; for selectivity factor MCF-7: ratio of IC50 HEK-293 / MCF-7
Method in brief: as §1

U87MG = assay: MTT cytotoxicity assay, U87MG; format: cell-based, human; details: for IC50: read-out: IC50 U87MG, MTT, 48 h incubation; for selectivity factor U87MG: ratio of IC50 HEK-293 / U87MG
Method in brief: as §1

HEK293 = assay: MTT cytotoxicity assay, HEK293; format: cell-based, human; details: read-out: IC50 HEK293, 48 h incubation, normal cell line
Method in brief: as §1

MCF-7 cells [1] = assay: Apoptosis, Annexin V FITC/PI assay; format: cell-based, human; details: 15 μM, 24 h
Ct-DNA [2] = details: value reported in the literature; cited from earlier work
MCF-7 cells [3] = assay: Cell cycle analysis; format: cell-based, human; details: 8 μM, 24 h
Method in brief: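 MCF-7 cells (1 × 10^6) grown 24 h, exposed to test compound in medium 24 h, then harvested by centrifugation. Fixed at 4 °C overnight and washed twice with cold PBS. Stained 15 min in the dark with 0.05 mg/ml PI plus 0.05 mg/ml RNaseA in sheath fluid. DNA content measured by flow cytometry to give percentage of cells in each cycle phase.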

[4] = Fluorescence quantum yield; format: physicochemical; details: relative to quinine sulfate; 0.1% DMSO buffer solution, pH 7.2
Method in brief: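 Relative emission quantum yield against quinine sulfate in H2SO4 (excitation 350 nm, emission 452 nm, ΦR 0.50). Calculated from integrated emission peak area, absorbance at λmax and refractive indices of sample and reference solvents.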

[5] = Lipophilicity, n-octanol/water partition coefficient by shake-flask method; format: physicochemical; details: UV detection
Method in brief: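 Shake-flask partition: test compound dissolved in octanol/water and shaken 24 h. Phases separated by settling over 30 min or centrifuging 5000 rpm for 20 min, collected without cross-contamination. Compound in each phase quantified by UV-vis at room temperature. log Po/w = log([octanol]/[aqueous]); mean of three independent experiments.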

Solubility = format: physicochemical
[6] = Molar conductivity measurement; format: physicochemical; details: for molar conductance ^M in 10% DMSO: 10% aqueous DMSO; for molar conductance ^M in DMSO: pure DMSO
Method in brief: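 Conductivity of test compound at 3 × 10^-5 M in DMSO and in aqueous DMSO, measured with a conductivity meter of cell constant 1.0 cm^-1.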

Ct-DNA [7] = assay: Ct-DNA binding by UV absorption titration; design: species or system calf; details: on titration with Ct-DNA, Tris-HCl/NaCl buffer
Method in brief: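 UV absorbance titration: Ct-DNA (purity checked by OD 260/280) added stepwise from stock to test compound held fixed at 20 μM in 5 mM Tris-HCl/50 mM NaCl. Intrinsic binding constant Kb from slope/intercept of linear fit. Hypochromicity %H = (A0 − AF)/A0 × 100, AF taken when absorbance stops changing.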

Ct-DNA [8] = assay: Ethidium bromide displacement; format: binding, calf; details: for KSV, Stern–Volmer quenching constant: EtBr–Ct-DNA adduct
Method in brief: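 EtBr–Ct-DNA adduct (EtBr 8 μM) titrated with test compound at 5–60 μM; drop in EtBr emission followed. KSV from linear Stern–Volmer fit of I0/I vs [complex]. Kapp from the concentration giving 50% quenching: Kapp × [compound]50 = KEtBr × [EtBr], with KEtBr 1.0 × 10^7 M^-1.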

BSA = BSA (Bos taurus, UniProt P02769); assay: BSA binding, tryptophan emission quenching; design: species or system bovine; details: for KBSA, Stern–Volmer quenching constant: BSA fluorescence at 340 nm; for K, binding constant with BSA / n, number of binding sites: Scatchard plot; for kq, quenching rate constant: from KBSA and τ0 = 1 × 10^–8 s
Method in brief: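 BSA prepared at 2 × 10^-6 M in Tris-HCl/NaCl buffer and titrated with increasing amounts of aqueous test compound. Mixed gently 5 min after each addition; tryptophan emission read at 340 nm with excitation at 295 nm. KBSA from Stern–Volmer plot of I0/I vs [complex]; kq = KBSA/τ0 with τ0 1 × 10^-8. K and n from log((I0−I)/I) vs log[Q].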

Sequence of BSA (P02769 25-607): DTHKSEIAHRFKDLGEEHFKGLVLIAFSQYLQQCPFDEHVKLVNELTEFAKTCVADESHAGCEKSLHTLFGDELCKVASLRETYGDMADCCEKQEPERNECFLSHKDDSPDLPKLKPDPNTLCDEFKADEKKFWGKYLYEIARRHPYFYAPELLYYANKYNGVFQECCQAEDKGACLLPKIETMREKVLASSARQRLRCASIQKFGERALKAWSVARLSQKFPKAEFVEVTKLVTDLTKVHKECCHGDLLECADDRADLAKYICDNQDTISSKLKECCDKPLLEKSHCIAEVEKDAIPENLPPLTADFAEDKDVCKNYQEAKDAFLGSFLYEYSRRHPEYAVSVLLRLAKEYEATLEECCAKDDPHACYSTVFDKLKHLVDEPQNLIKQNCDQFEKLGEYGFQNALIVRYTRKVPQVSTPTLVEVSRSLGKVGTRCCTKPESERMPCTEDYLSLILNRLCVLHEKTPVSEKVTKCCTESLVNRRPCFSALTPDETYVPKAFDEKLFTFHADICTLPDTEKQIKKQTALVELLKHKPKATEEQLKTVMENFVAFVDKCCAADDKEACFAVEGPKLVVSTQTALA

N.N.[Cl][Pt][Cl] [cisplatin, cis-diamminedichloroplatinum(II), reference compound]
IC50 (HeLa): 16.4 ± 0.16 µM | IC50 (MCF-7): 20.1 ± 1.6 µM | IC50 (U87MG): 16.9 ± 2.1 µM | IC50 (HEK293): 34.8 µM | early apoptosis (MCF-7 cells [1]): 12.00% | late apoptosis (MCF-7 cells [1]): 32.04% | necrotic cells (MCF-7 cells [1]): 3.12%

CC[n+]1c(-c2ccccc2)c2cc(N)ccc2c2ccc(N)cc21 [EtBr, Ethidium bromide]
KEtBr, binding constant of EtBr to DNA (Ct-DNA [2]): 1.0 × 10^7 M^–1

COc1cc2c(c(OC)c1OC)-c1ccc(OC)c(=O)cc1[C@@H](NC(C)=O)CC2 [colchicine]
G0/G1 phase cells (MCF-7 cells [3]): 54.11% | G2/M phase cells (MCF-7 cells [3]): 34.60% | S phase cells (MCF-7 cells [3]): 8.30% | sub-G0 phase cells (MCF-7 cells [3]): 0.64%

[Re^I(CO)3Cl(K^2-N,N-2-(2-(4-(4-(Pyridin-2-yl)-1H-1,2,3-triazol-1-yl)butoxy)phenyl)benzo[d]thiazole)] [Complex 7c]
quantum yield (ϕf) [4]: 0.0140 | log Po/w (n-octanol/water partition coefficient) [5]: 0.3180 | solubility in water / aqueous medium (Solubility): poor solubility in water | molar conductance ^M in 10% DMSO [6]: 22 S cm^2 mol^–1 | molar conductance ^M in DMSO [6]: 9 S cm^2 mol^–1 | Δε, change in molar absorptivity (Ct-DNA [7]): 27.12% | KSV, Stern–Volmer quenching constant (Ct-DNA [8]): 8.2 × 10^3 M^–1 | KBSA, Stern–Volmer quenching constant (BSA): 0.296 × 10^6 M^–1 | K, binding constant with BSA (BSA): 0.087 × 10^6 M^–1 | n, number of binding sites (BSA): 1.21 | kq, quenching rate constant (BSA): 2.9 × 10^13 M^–1 s^–1 | selectivity factor HeLa (HeLa): 5.15 | IC50 (HeLa): 19.4 ± 0.19 µM | selectivity factor MCF-7 (MCF-7): 2.44 | IC50 (MCF-7): 40.9 ± 1.4 µM | selectivity factor U87MG (U87MG): 1.31 | IC50 (U87MG): 76 ± 3.5 µM | IC50 (HEK293): > 100 µM

[(η^5-Cp*)Ir^IIICl(K^2-N,N-2(2-(4-(4-(Pyridin-2-yl)-1H-1,2,3-triazol-1-yl)butoxy)phenyl)benzo[d]thiazole)]Cl [Complex 7b]
quantum yield (ϕf) [4]: 0.0004 | solubility in water / aqueous medium (Solubility): very good solubility in aqueous medium | molar conductance ^M in 10% DMSO [6]: 26 S cm^2 mol^–1 | molar conductance ^M in DMSO [6]: 5 S cm^2 mol^–1 | Δε, change in molar absorptivity (Ct-DNA [7]): 46.66% | Kapp, apparent DNA-binding constant (Ct-DNA [8]; 50% quenching, [EtBr] = 8 μM, [DNA] = 120 μM): 0.14 × 10^7 M^–1 | KSV, Stern–Volmer quenching constant (Ct-DNA [8]): 4 × 10^3 M^–1 | KBSA, Stern–Volmer quenching constant (BSA): 0.201 × 10^6 M^–1 | K, binding constant with BSA (BSA): 0.057 × 10^6 M^–1 | n, number of binding sites (BSA): 1.33 | kq, quenching rate constant (BSA): 2.01 × 10^13 M^–1 s^–1 | selectivity factor HeLa (HeLa): 6.31 | IC50 (HeLa): 15.8 ± 0.7 µM | selectivity factor MCF-7 (MCF-7): 2.45 | IC50 (MCF-7): 40.9 ± 1.8 µM | selectivity factor U87MG (U87MG): 1 | IC50 (U87MG): > 100 µM | IC50 (HEK293): > 100 µM
